Source: publication PMC6088348 (ACS Medicinal Chemistry Letters, 2018)

Key:
[1] = system: tryptase activity in HMC1 cell lysates; assay: Inhibition of cellular tryptase activity assessed in HMC1 cell lysates; format: cell-based, human; conditions: read-out: IC50 in HMC1 cellular lysates; lysates of inhibitor-treated HMC1 cells
Method in brief: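 Tryptase activity measured in lysates of cultured HMC1 human mast cells. IC50 with SEM from nonlinear regression, Hill slope unconstrained.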

[2] = Stability of the linker moiety in aqueous buffers and plasma; format: physicochemical; conditions: relative to the initial α-hydroxyacetonyl ether

Compound	IC50 [1] [nM]	stability under aqueous conditions [2]
NCc1cccc(C2CCN(C(=O)c3cccc(OCC(=O)C4(O)CCC4)c3)CC2)c1 [Compound 1a]	454	improved stability
NCc1cccc(C2CCN(C(=O)c3cccc(OCC(O)C4(O)CCC4)c3)CC2)c1 (stereo not shown) [Compound 1b]	8400	–
NCc1cccc(C2CCN(C(=O)c3cccc(NC(=O)C(=O)C4(O)CCC4)c3)CC2)c1 [Compound 2a]	314	improved stability
CC(C)(O)C(=O)C(=O)Nc1cccc(C(=O)N2CCC(c3cccc(CN)c3)CC2)c1 [Compound 3a]	113	–
CC(C)(O)C(O)C(=O)Nc1cccc(C(=O)N2CCC(c3cccc(CN)c3)CC2)c1 (stereo not shown) [Compound 3b]	13300	–
